About 25 (0.1%) of roughly 20,000 compounds were called active. Shown is part of a subset that was picked to be rich in actives. A number with no mark means an inactive call.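 How the source made its calls: active means mean replicate protection from cytokine-induced ATP loss at least 50% and at least 75% of replicates each reaching 50%; inconclusive means meets only one of the two criteria, mean or replicate share; inactive means fails both the mean and replicate share criteria.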
Assay: protection of INS-1E cells from cytokine death, primary screen, ATP luminescence, single point (AID 488910)
Conditions: INS-1E cytokine-induced death, 48 h, at 10 µM, stronger effect = higher value, normalised: neutral wells 0, positive control 100
Method in brief: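 Assay system: INS-1E rat cells / Quantity: 8000 cells per well / Medium: RPMI without phenol red, 5% FBS / Probe or stimulus: three-cytokine cocktail (IFN-γ, TNF-α, IL-1β) / Dosing: one compound concentration, pin transfer / Timing: 48 h co-treatment, 10 min post-lysis read / Technique: CellTiter-Glo luminescence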

SMILES	protection from cytokine-induced ATP loss [%]
COc1ccc(CN(C)C[C@@H]2Oc3ccc(NS(=O)(=O)c4cn(C)cn4)cc3C(=O)N([C@@H](C)CO)C[C@@H]2C)cc1	7.8
COc1ccc(NC(=O)N(C)C[C@@H]2Oc3c(NS(=O)(=O)c4cn(C)cn4)cccc3C(=O)N([C@H](C)CO)C[C@@H]2C)cc1	-3.57
COc1ccc(NC(=O)N(C)C[C@H]2Oc3ccc(N(C)C)cc3C(=O)N([C@H](C)CO)C[C@H]2C)cc1	1.38
O=C(N/N=C/c1ccc(Oc2ccccc2)cc1)c1ccccn1	4.62
CC(C)NC(=O)N(C)C[C@H]1Oc2ccc(NS(C)(=O)=O)cc2CC(=O)N([C@@H](C)CO)C[C@@H]1C	2.48
COc1ccc(NC(=O)N(C)C[C@H]2Oc3ccc(N(C)C)cc3C(=O)N([C@@H](C)CO)C[C@H]2C)cc1	3.7
C[C@H](CO)N1C[C@H](C)[C@@H](CN(C)Cc2ccc(Cl)c(Cl)c2)Oc2ccc(NS(=O)(=O)c3ccccc3)cc2C1=O	-24.5
CC(C)NC(=O)Nc1cccc2c1O[C@H](CN(C)S(=O)(=O)c1cccs1)[C@@H](C)CN([C@H](C)CO)C2=O	5.81
C[C@H](CO)N1C[C@H](C)[C@H](CN(C)Cc2ccc3c(c2)OCO3)Oc2c(NC(=O)NC3CCCCC3)cccc2C1=O	-16.1
Cc1noc(C)c1NC(=O)Nc1ccc2c(c1)C(=O)N([C@@H](C)CO)C[C@H](C)[C@@H](CN(C)C(=O)Nc1ccccc1)O2	-2.87
C[C@H]1CN([C@@H](C)CO)C(=O)Cc2cc(NC(=O)Cn3cnnn3)ccc2O[C@H]1CN(C)Cc1ccc(C(=O)O)cc1	10.1
C[C@@H]1CN([C@H](C)CO)C(=O)c2cccc(NS(=O)(=O)c3ccccc3)c2O[C@@H]1CN(C)Cc1ccc(C(=O)O)cc1	2.31
CC(C)NC(=O)N(C)C[C@@H]1Oc2ccc(NC(=O)CCCCCC(=O)Nc3ccccc3N)cc2C(=O)N([C@@H](C)CO)C[C@H]1C	12.1
Cc1noc(C)c1NC(=O)Nc1ccc2c(c1)C(=O)N([C@@H](C)CO)C[C@@H](C)[C@@H](CN(C)CC1CCCCC1)O2	3.33
C[C@H]1CN([C@@H](C)CO)C(=O)c2cccc(NC(=O)Nc3ccc(F)cc3)c2O[C@H]1CN(C)S(=O)(=O)c1cn(C)cn1	5.6
C[C@@H]1CN([C@@H](C)CO)C(=O)c2cc(NC(=O)Cn3cnnn3)ccc2O[C@H]1CN(C)Cc1ccc(C(F)(F)F)cc1	-4.67
C[C@@H]1CN([C@H](C)CO)C(=O)c2cc(NS(=O)(=O)c3ccccc3)ccc2O[C@H]1CN(C)S(=O)(=O)c1ccc(Cl)cc1	-7.86
Cc1noc(C)c1S(=O)(=O)N(C)C[C@H]1OCCCC[C@@H](C)Oc2ccc(NC(=O)C3CCCCC3)cc2C(=O)N([C@H](C)CO)C[C@@H]1C	8.15
Cc1ccc(S(=O)(=O)N(C)C[C@@H]2Oc3c(NC(=O)c4ccncc4)cccc3C(=O)N([C@@H](C)CO)C[C@@H]2C)cc1	11.7

SMILES	protection from cytokine-induced ATP loss [%]
C[C@@H]1CN([C@@H](C)CO)C(=O)c2cc(NC(=O)CCN3CCOCC3)ccc2O[C@@H]1CN(C)S(=O)(=O)c1ccccc1	8.45
Cc1ccc(S(=O)(=O)Nc2ccc3c(c2)C(=O)N([C@@H](C)CO)C[C@H](C)[C@H](CN(C)C(=O)Nc2ccc(C(F)(F)F)cc2)O3)cc1	-7.22
Cc1noc(C)c1NC(=O)Nc1ccc2c(c1)C(=O)N([C@@H](C)CO)C[C@H](C)[C@H](CN(C)Cc1ccc(-c3ccccc3)cc1)O2	-3.13
Cc1ccc(S(=O)(=O)N(C)C[C@@H]2Oc3c(NS(=O)(=O)c4ccc(F)cc4)cccc3C(=O)N([C@@H](C)CO)C[C@H]2C)cc1	15.4
O=C(NO)c1ccc(C(=O)N/N=C/c2cc(Br)cc(Br)c2O)cc1	29.8
C[C@H]1CN([C@@H](C)CO)C(=O)Cc2cc(NC(=O)Nc3ccc(C(F)(F)F)cc3)ccc2O[C@@H]1CN(C)S(=O)(=O)c1ccc(Cl)cc1	-4.37
C[C@@H]1CN([C@H](C)CO)C(=O)c2cccc(NS(=O)(=O)c3ccc(Cl)cc3)c2O[C@H]1CN(C)Cc1ccc(C(F)(F)F)cc1	6.19
C[C@H](CO)N1C[C@H](C)[C@H](CN(C)CC2CC2)Oc2ccc(NC(=O)CCN3CCOCC3)cc2C1=O	-6.34
C[C@H](CO)N1C[C@H](C)[C@@H](CN(C)Cc2ccc3c(c2)OCO3)Oc2c(cccc2N(C)C)C1=O	-11
CC(C)NC(=O)N(C)C[C@H]1Oc2c(NC(=O)Nc3ccc(F)cc3)cccc2C(=O)N([C@@H](C)CO)C[C@@H]1C	12.3
C[C@H](CO)N1C[C@H](C)[C@H](CN(C)C(=O)Nc2ccc(C(F)(F)F)cc2)Oc2ccc(NS(=O)(=O)c3cn(C)cn3)cc2CC1=O	19
Cc1ccc(S(=O)(=O)Nc2ccc3c(c2)CC(=O)N([C@H](C)CO)C[C@@H](C)[C@H](CN(C)S(=O)(=O)c2c(C)noc2C)O3)cc1	3.93
C[C@H](CO)N1C[C@H](C)[C@@H](CN(C)C(=O)Nc2ccccc2)Oc2c(NC(=O)CCCCCC(=O)Nc3ccccc3N)cccc2C1=O	4.22
C[C@@H]1CN([C@H](C)CO)C(=O)c2cccc(NC(=O)C3CCCCC3)c2O[C@@H]1CN(C)C(=O)NC1CCCCC1	6.03
C[C@@H]1CCCCO[C@H](CN(C)Cc2ccccc2)[C@@H](C)CN([C@H](C)CO)C(=O)c2cc(NC(=O)Cc3ccccc3)ccc2O1	-13
Cc1ccc(S(=O)(=O)Nc2ccc3c(c2)C(=O)N([C@@H](C)CO)C[C@@H](C)[C@H](CN(C)Cc2ccc(C(=O)O)cc2)O3)cc1	3.07
C[C@H](CO)N1C[C@H](C)[C@H](CN(C)S(C)(=O)=O)Oc2ccc(NC(=O)Nc3ccc(F)cc3)cc2C1=O	2.55
CNC[C@@H]1Oc2ccc(NS(=O)(=O)c3c(C)noc3C)cc2CC(=O)N([C@@H](C)CO)C[C@@H]1C	0.843
C[C@H]1CN([C@@H](C)CO)C(=O)Cc2cc(NC(=O)Cn3cnnn3)ccc2O[C@@H]1CN(C)Cc1ccc(-c2ccccc2)cc1	5.19

SMILES	protection from cytokine-induced ATP loss [%]
Cc1noc(C)c1NC(=O)Nc1ccc2c(c1)C(=O)N([C@H](C)CO)C[C@@H](C)[C@H](CN(C)Cc1ccncc1)O2	3.35
Cc1ccc(S(=O)(=O)Nc2ccc3c(c2)C(=O)N([C@H](C)CO)C[C@H](C)[C@H](CN(C)Cc2ccc(C(=O)Nc4ccccc4N)cc2)OCCCC[C@@H](C)O3)cc1	1.83
C[C@@H]1CN([C@H](C)CO)C(=O)c2cc(NS(C)(=O)=O)ccc2O[C@@H]1CN(C)S(C)(=O)=O	6.6
Cc1noc(C)c1NC(=O)N(C)C[C@@H]1Oc2ccc(NS(C)(=O)=O)cc2C(=O)N([C@@H](C)CO)C[C@@H]1C	1.81
CC(C)NC(=O)N(C)C[C@H]1Oc2c(NS(C)(=O)=O)cccc2C(=O)N([C@@H](C)CO)C[C@H]1C	12.8
C[C@@H]1CN([C@H](C)CO)C(=O)c2cccc(NC(=O)CCCCCC(=O)Nc3ccccc3N)c2O[C@H]1CN(C)CC1CCCCC1	4.11
CC(C)NC(=O)Nc1ccc2c(c1)C(=O)N([C@H](C)CO)C[C@H](C)[C@@H](CN(C)S(C)(=O)=O)OCCCC[C@@H](C)O2	1.03
COc1ccc(NC(=O)N(C)C[C@H]2Oc3c(NC(=O)C4CC4)cccc3C(=O)N([C@@H](C)CO)C[C@@H]2C)cc1	-1.85
Cc1noc(C)c1NC(=O)Nc1cccc2c1O[C@@H](CN(C)CC1CCCCC1)[C@H](C)CN([C@@H](C)CO)C2=O	-7.27
C[C@H]1CN([C@@H](C)CO)C(=O)c2cccc(NS(=O)(=O)c3cn(C)cn3)c2O[C@@H]1CN(C)C(=O)Nc1ccc(F)cc1	11.3
COc1ccc(NC(=O)Nc2ccc3c(c2)C(=O)N([C@H](C)CO)C[C@H](C)[C@@H](CN(C)C(=O)NC2CCCCC2)OCCCC[C@@H](C)O3)cc1	14.1
COc1ccc(S(=O)(=O)Nc2ccc3c(c2)C(=O)N([C@H](C)CO)C[C@@H](C)[C@H](CN(C)S(=O)(=O)c2ccc(C)cc2)O3)cc1	-13.4
C[C@@H]1CN([C@@H](C)CO)C(=O)c2cccc(NS(=O)(=O)c3ccc(Cl)cc3)c2O[C@@H]1CN(C)C(=O)Nc1ccccc1	0.662
COc1ccc(NC(=O)Nc2ccc3c(c2)C(=O)N([C@@H](C)CO)C[C@@H](C)[C@H](CN(C)Cc2ccc(Cl)c(Cl)c2)O3)cc1	-22.1
Cc1cccc(CN(C)C[C@H]2OCc3cn(nn3)CCCC(=O)N([C@@H](C)CO)C[C@H]2C)c1	-2.7
COc1cc(Br)cc(/C=N/NC(=O)c2ccccn2)c1O	-83.9
CN(C)CCCOc1ccc(/C=N/NC(=O)c2cccc(C(=O)NO)c2)cc1	-4.67
C[C@H](CO)N1C[C@H](C)[C@H](CN(C)Cc2ccncc2)Oc2ccc(NC(=O)C3CCCCC3)cc2CC1=O	-9.96
